Test results taken from ChEMBL document CHEMBL1255218, “Development of molecular probes for the human 5-HT(6) receptor” (J Med Chem, 2010).
Calls of active or inactive are those of the source. The calls are words filed in the database; no cut-off is given here.

Assays:
[1] = molecular target: T1, 5-hydroxytryptamine receptor 6 (Homo sapiens, UniProt P50406); experiment: Displacement of [3H]LSD from human 5HT6 receptor expressed in HEK293 cells; assay type: cell-based
Method in brief: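 Membranes from HEK-293 cells stably expressing human 5-HT6R, in 50 mM Tris-HCl, 10 mM MgCl2, 0.5 mM EDTA, pH 7.4. Incubated 60 min at 37 °C with 2.5 nM [3H]LSD and competitor (10^-5 to 10^-10 M). Nonspecific binding defined with 100 μM serotonin. Filtered on 0.5% PEI-soaked filters; scintillation count. Ki by Cheng-Prusoff; 2-4 experiments in triplicate.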

[2] = molecular target: T1, 5-hydroxytryptamine receptor 6; experiment: Binding affinity to human 5HT6 receptor expressed in COS7 cells assessed as emission fluorescence intensity; assay type: cell-based; settings: COS-7
[3] = molecular target: T1, 5-hydroxytryptamine receptor 6; experiment: Binding affinity to human 5HT6 receptor assessed as emission fluorescence intensity

T1 sequence (P50406 whole entry): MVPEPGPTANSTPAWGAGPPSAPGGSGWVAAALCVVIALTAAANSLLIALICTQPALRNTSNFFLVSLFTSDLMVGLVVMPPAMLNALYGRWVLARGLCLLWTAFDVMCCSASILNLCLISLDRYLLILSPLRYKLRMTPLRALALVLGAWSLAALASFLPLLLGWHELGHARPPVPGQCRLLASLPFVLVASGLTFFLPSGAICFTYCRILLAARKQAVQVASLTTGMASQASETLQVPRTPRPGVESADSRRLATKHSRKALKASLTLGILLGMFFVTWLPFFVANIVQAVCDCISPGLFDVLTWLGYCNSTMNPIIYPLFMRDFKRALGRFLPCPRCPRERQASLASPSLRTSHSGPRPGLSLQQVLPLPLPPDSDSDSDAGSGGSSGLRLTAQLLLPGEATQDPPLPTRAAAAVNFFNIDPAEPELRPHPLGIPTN

SMILES	Ki [1] [nM]	Activity [2] [a.u.]	Activity [3]
COc1ccc(N(S(=O)(=O)c2cccc3c(N(C)C)cccc23)S(=O)(=O)c2cccc3c(N(C)C)cccc23)cc1N1CCNCC1	135	35	
COc1ccc(NS(=O)(=O)c2sc3ccc(Cl)cc3c2C)cc1N1CCN(S(=O)(=O)c2cccc3c(N(C)C)cccc23)CC1	165	730	
COc1ccc(NS(=O)(=O)c2sc3ccc(Cl)cc3c2C)cc1N1CCN(CCCCCCNC(=O)CCCC[C@@H]2SC[C@@H]3NC(=O)N[C@@H]32)CC1	90		
Cc1c(S(=O)(=O)Nc2ccc(OCCCCCCCCNS(=O)(=O)c3cccc4c(N(C)C)cccc34)c(N3CCNCC3)c2)sc2ccc(Cl)cc12	741	700	
COc1ccc(NS(=O)(=O)c2ccc(-c3ncc(-c4ccc(N(C)C)cc4)o3)cc2)cc1N1CCNCC1	523		inactive
COc1ccc(NS(=O)(=O)c2cccc3c(N(C)C)cccc23)cc1N1CCNCC1	8	52	
COc1ccc(N(CCCCNS(=O)(=O)c2cccc3c(N(C)C)cccc23)S(=O)(=O)c2sc3ccc(Cl)cc3c2C)cc1N1CCNCC1	747	221	
COc1ccc(N(CCCCCCCCNS(=O)(=O)c2cccc3c(N(C)C)cccc23)S(=O)(=O)c2sc3ccc(Cl)cc3c2C)cc1N1CCNCC1	215	> 1000	
COc1ccc(N(S(=O)(=O)c2sc3ccc(Cl)cc3c2C)S(=O)(=O)c2cccc3c(N(C)C)cccc23)cc1N1CCNCC1	27	19	

Next, values leading:

Ki [1] [nM]	Activity [2] [a.u.]	Activity [3]	SMILES
447	> 1000		COc1ccc(NS(=O)(=O)c2sc3ccc(Cl)cc3c2C)cc1N1CCN(CCCCCCCCNS(=O)(=O)c2cccc3c(N(C)C)cccc23)CC1
194	450		COc1ccc(NS(=O)(=O)c2cccc3c(N(C)C)cccc23)cc1N1CCN(CCCCCCCCNS(=O)(=O)c2cccc3c(N(C)C)cccc23)CC1
175	> 1000		COc1ccc(NS(=O)(=O)c2cccc3c(N(C)C)cccc23)cc1N1CCN(CCCCNS(=O)(=O)c2cccc3c(N(C)C)cccc23)CC1
554	287		COc1ccc(NS(=O)(=O)c2cccc3c(N(C)C)cccc23)cc1N1CCN(CCCCCCNS(=O)(=O)c2cccc3c(N(C)C)cccc23)CC1
266	> 1000		COc1ccc(NS(=O)(=O)c2sc3ccc(Cl)cc3c2C)cc1N1CCN(CCCCCCNS(=O)(=O)c2cccc3c(N(C)C)cccc23)CC1
